Results on 15 compounds are retold here after ChEMBL document CHEMBL1144245, “Discovery of 4-aryl-2-oxo-2H-chromenes as a new series of apoptosis inducers using a cell- and caspase-based high-throughput screening assay” (Bioorg Med Chem Lett, 2008).

In experiment [1] the test system is T47D. The experiment can be described thus: Induction of apoptosis in human T47D cells assessed as caspase 3 activation by HTS assay. In kind it is functional, cell-based.
The subject of the next experiment is HCT-116. The experiment can be described thus: Induction of apoptosis in human HCT 116 cells assessed as caspase 3 activation by HTS assay. In kind it is functional, cell-based.
Experiment [2] has as its system SNU-398. The experiment can be described thus: Induction of apoptosis in human SNU398 cells assessed as caspase 3 activation by HTS assay. In kind it is functional, cell-based.
The subject of experiment [3] is T47D. The experiment can be described thus: Growth inhibition of human T47D cells. In kind it is functional. The method in brief:
(§1)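 Growth inhibition assay in T47D, HCT116 and SNU398 cells, run in 96-well format. GI50 reported as mean ± SEM of three or more experiments.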

A short description of experiment [4]: Growth inhibition of human HCT 116 cells. In kind it is functional. The method in brief: as §1
Experiment [5] deals with SNU-398. The experiment is described as follows: Growth inhibition of human SNU398 cells. In kind it is functional. The method in brief:
as §1

In general, EC50 refers to the concentration that produces a half-maximal response. Broadly, the GI50 is the concentration at which growth is held to half of that of the control. The low end stands for more potent growth inhibition, the high end for less potent growth inhibition. On to `COc1cc(-c2c(C#N)c(=O)oc3cc(N(C)C)ccc23)cc(Br)c1OC`, for which the figures for the concentration giving a half-maximal response (EC50) in the experiment on T47D [1], with HCT-116 and with SNU-398 [2] were 280 nM, 400 nM and 260 nM, respectively. The GI50 in the experiment with T47D [3] worked out at 620 nM; in experiment [4], 460 nM; with SNU-398 [5] it was 150 nM.

For the compound `COc1cc(-c2c(C#N)c(=O)oc3c2ccc2cnccc23)cc(Br)c1OC`, the EC50 was determined as 3000 nM with T47D [1], 4800 nM in the experiment with HCT-116 and 2500 nM with SNU-398 [2].

On to `COc1cc(-c2c(C#N)c(=O)oc3c2ccc2c3ccn2C)cc(Br)c1OC`, for which the half-maximal effective concentration (EC50) amounted to 13 nM with T47D [1], 10 nM with HCT-116 and 6 nM with SNU-398 [2]. Further, the GI50 with T47D [3] was found to be 0.7 nM; in experiment [4], 0.9 nM; in the experiment on SNU-398 [5], 0.3 nM.

`COc1cc(-c2c(C#N)c(=O)oc3cc(N)ccc23)cc(Br)c1OC`: the EC50 in the experiment with T47D [1] amounted to 820 nM; in the experiment with HCT-116, 990 nM; in the experiment on SNU-398 [2], 490 nM. The GI50 was 630 nM in the experiment with T47D [3], 630 nM in experiment [4] and 440 nM in the experiment with SNU-398 [5].

For `COc1ccc2c(-c3cc(Br)c(OC)c(OC)c3)c(C#N)c(=O)oc2c1`, the results for the 50% effective concentration (EC50) with T47D [1], in the experiment with HCT-116 and in the experiment on SNU-398 [2] were 42 nM, 41 nM and 26 nM, respectively.

With `COc1cc(-c2c(C#N)c(=O)oc3cc(Cl)ccc23)cc(Br)c1OC`, the concentration giving a half-maximal response (EC50) with T47D [1] turned out to be 6900 nM; in the experiment with HCT-116, 9400 nM; in the experiment with SNU-398 [2], 5500 nM.

Consider `COc1cccc(-c2c(C#N)c(=O)oc3cc(OC)ccc23)c1`, for which the EC50 in the experiment on T47D [1] worked out at 53 nM; with HCT-116, 59 nM; in the experiment on SNU-398 [2], 29 nM.

On to `COc1cc(-c2c(C#N)c(=O)oc3c2ccc2c3ccn2C)cc2c1OCO2`, for which the EC50 with T47D [1] turned out to be 27 nM; in the experiment with HCT-116, 27 nM; with SNU-398 [2] it was 17 nM. Further, the figures for the 50% growth inhibitory concentration (GI50) (in the experiment on T47D [3]; in experiment [4]; in the experiment with SNU-398 [5]) were 25 nM, 26 nM and 7.9 nM, respectively.

As to `Cc1cncc(-c2c(C#N)c(=O)oc3c2ccc2c3ccn2C)c1`, the EC50 with T47D [1] worked out at 19 nM; in the experiment with HCT-116, 16 nM; in the experiment with SNU-398 [2] it was 14 nM.

In the case of `Cn1ccc2c3oc(=O)c(C#N)c(-c4cccc([N+](=O)[O-])c4)c3ccc21`, the EC50 with T47D [1] worked out at 43 nM; with HCT-116, 13 nM; in the experiment on SNU-398 [2] it was 9.5 nM.

For the compound `COc1cc(C2C(C#N)=C(N)Oc3cc(N(C)C)ccc32)cc2c1OCO2` (stereo not given), the EC50 with T47D [1] is 73 nM.

For the compound `Cn1ccc2c3oc(=O)c(C#N)c(-c4cccc(Br)c4)c3ccc21`, the EC50 turned out to be 24 nM with T47D [1], 14 nM in the experiment on HCT-116 and 9.6 nM in the experiment with SNU-398 [2].

`COc1cc(OC)cc(-c2c(C#N)c(=O)oc3cc(OC)ccc23)c1`: the EC50 in the experiment with T47D [1] was 17 nM; in the experiment with HCT-116, 18 nM; with SNU-398 [2], 15 nM.

As to `COc1cccc(-c2c(C#N)c(=O)oc3c2ccc2c3ccn2C)c1`, the EC50 in the experiment on T47D [1] turned out to be 43 nM; in the experiment on HCT-116, 20 nM; in the experiment with SNU-398 [2] it was 17 nM.

On to `COc1cc(OC)cc(-c2c(C#N)c(=O)oc3c2ccc2c3ccn2C)c1`, for which the EC50 was 24 nM in the experiment on T47D [1], 20 nM with HCT-116 and 13 nM in the experiment on SNU-398 [2].
